This is an account of results in ChEMBL document CHEMBL1127457, “Nonpeptide renin inhibitors with good intraduodenal bioavailability and efficacy in dog” (J Med Chem, 1994).

Series [1] in a line: Average area under curve for compound at 1 mg/kg dose intravenous administration to Ferret. The settings on record: in vivo.
The nature of series [2]: Average area under curve for the compound at 10 mg/kg dose after intraduodenal administration to rat. Particulars: in vivo.
The nature of series [3]: Average area under curve for the compound at 1 mg/kg dose after intravenous administration to rat. The settings on record: in vivo.
Series [4] in a line: Average area under curve at 10 mg/kg dose after intraduodenal administration to Ferret. The settings on record: in vivo.
Series [5] can be described thus: Average area under curve at 10 mg/kg intraduodenal administration to salt depleted dog. Particulars: in vivo.
Series [6] can be described thus: Average area under curve at 1 mg/kg intravenous administration to salt depleted dog. The settings on record: in vivo.
Series [7] is described as follows: C(compound) was tested for percent […] bioavailability in rat. The class given is ADME, organism-based. The settings on record: in vivo, po. The method, boiled down:
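Intraduodenal rather than oral dosing: 10 mg/kg id, plus a 1 mg/kg iv bolus. Plasma drug levels were measured by renin-inhibition bioassay, which counts active metabolites as parent. Level–time data were fitted to a biexponential decay model to give AUC. Bioavailability is the dose-corrected AUCid/AUCiv for each experiment, given as mean ± SD of the mean; n=3 unless noted.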

Series [8] is described as follows: Oral bioavailability in dog (salt depleted). Particulars: in vivo.
Series [9] deals with Canis familiaris. In words: Mean arterial pressure response following 10 mg/kg intraduodenal administration to salt depleted dog. Particulars: in vivo, other.
In series [10] the test system is Canis familiaris. In words: Mean arterial pressure response following 1 mg/kg intravenous administration to salt depleted dog. The settings on record: in vivo.
A short description of series [11]: Oral bioavailability in ferret. The settings on record: in vivo.
Series [12] can be described thus: Average peak plasma concentration of compound after 10 mg/kg intraduodenal administration to Ferret.
Series [13] can be described thus: Average peak plasma concentration of compound after 10 mg/kg intraduodenal administration to rat.
A short description of series [14]: Average peak plasma concentration of compound after 1 mg/kg intravenous administration in salt depleted dog.
A short description of series [15]: Average peak plasma concentration of compound after 1 mg/kg intravenous administration to Ferret.
A short description of series [16]: Average peak plasma concentration of compound after 1 mg/kg intravenous administration to rat. Particulars: plasma.
Series [17] is described as follows: Partition coefficient (logD6.5). Particulars: octanol/water, pH 6.5.
Series [18] can be described thus: Partition coefficient (logD7.4). The settings on record: octanol/water, pH 7.4.
Series [19] in a line: Average peak plasma concentration of compound at 10 mg/kg intraduodenal administration in salt depleted dog.
Series [20] deals with T1, Renin (Rattus norvegicus, UniProt P08424).
T1 sequence (P08424 whole entry): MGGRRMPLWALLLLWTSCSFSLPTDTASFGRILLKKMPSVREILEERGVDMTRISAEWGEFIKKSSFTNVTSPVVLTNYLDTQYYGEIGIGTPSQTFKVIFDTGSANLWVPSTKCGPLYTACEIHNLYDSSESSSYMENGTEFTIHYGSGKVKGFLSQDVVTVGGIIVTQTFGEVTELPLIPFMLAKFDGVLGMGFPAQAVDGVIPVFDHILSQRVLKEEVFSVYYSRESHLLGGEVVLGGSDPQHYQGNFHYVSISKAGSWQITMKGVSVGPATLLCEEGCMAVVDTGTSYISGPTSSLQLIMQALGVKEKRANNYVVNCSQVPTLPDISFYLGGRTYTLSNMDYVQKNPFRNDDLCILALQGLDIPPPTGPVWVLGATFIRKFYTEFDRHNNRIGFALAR
In words: (§1) Tested in vitro for its ability to inhibit the rat plasma renin. The class given is cell-free. Put shortly:
(§2)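 IC50 against renin in plasma from the named species (dog, ferret, human, rat); single determination in most cases.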

The target of series [21] is T2, Renin (Homo sapiens, UniProt P00797).
T2 sequence (P00797 whole entry): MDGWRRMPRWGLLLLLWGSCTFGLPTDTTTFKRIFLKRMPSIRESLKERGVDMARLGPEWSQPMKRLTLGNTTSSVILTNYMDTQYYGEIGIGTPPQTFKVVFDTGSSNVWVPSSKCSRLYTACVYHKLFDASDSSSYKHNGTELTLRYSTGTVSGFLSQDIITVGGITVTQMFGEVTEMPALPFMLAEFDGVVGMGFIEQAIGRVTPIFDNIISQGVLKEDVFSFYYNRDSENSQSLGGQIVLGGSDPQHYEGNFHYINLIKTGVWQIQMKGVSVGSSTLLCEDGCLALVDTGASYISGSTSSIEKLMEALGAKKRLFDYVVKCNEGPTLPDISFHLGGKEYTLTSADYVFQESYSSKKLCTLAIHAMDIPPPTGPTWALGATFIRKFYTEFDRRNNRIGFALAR
In words: Tested in vitro for its ability to inhibit the human plasma renin. The series is classed as cell-free. The method, boiled down: as §2

The species entered for the next series is Homo sapiens. Particulars: Liver, Microsome.
In series [22] the target is Renin (Canis familiaris). As to the kind of experiment: Tested in vitro for its ability to inhibit the dog plasma renin.
Series [23] addresses Renin (Mustela putorius furo). As to the kind of experiment: Tested in vitro for its ability to inhibit the ferret plasma renin.
Series [24] in a line: Oral bioavailability in rat. The settings on record: in vivo, intraduodenal, 10 mg/kg.
For series [25], the target named is T1, Renin. Described as §1. The class given is functional, cell-free. The method, boiled down:
as §2

Series [26] addresses Renin (Canis familiaris). In words: Tested in vitro for its ability to inhibit the dog plasma renin. This is another data set of the same source.
Series [27] has as its target Renin (Mustela putorius furo). As to the kind of experiment: Tested in vitro for its ability to inhibit the ferret plasma renin. This is another data set of the same source.
In series [28] the target is Renin (Canis familiaris). As to the kind of experiment: Tested in vitro for its ability to inhibit the dog plasma renin. The source holds these as a separate data set.
Series [29] concerns the target Renin (Mustela putorius furo). In words: Tested in vitro for its ability to inhibit the ferret plasma renin. This is another data set of the same source.

pIC50: −log10 of the molar value.

As for `CCCC[C@H](N[C@@H](Cc1ccccc1)C(=O)N1CCC(OCOC)CC1)C(=O)N[C@@H](CC1CCCCC1)[C@@H](O)C[C@H](C(=O)NCCN1CCOCC1)C(C)C`, the AUC is 1870 ng·h/mL in series [1]; 1220 ng·h/mL in series [2]; 242 ng·h/mL in series [3]; 9750 ng·h/mL in series [4]; 6530 ng·h/mL in series [5]; 1260 ng·h/mL in [6]. Besides, the bioavailability in [7] worked out at 50%; in series [8], 52%; in series [11] it was 51%. Besides, the results for the Arterial pressure in the series with Canis familiaris [9] and in the series with Canis familiaris [10] were 6449 % mmHg min and 2849 % mmHg min, respectively. In addition, the peak concentration (Cmax) worked out at 6500 ng/mL in series [12] (plasma); 910 ng/mL in series [13] (plasma); 7000 ng/mL in [14] (plasma); 2840 ng/mL in [15] (plasma); 680 ng/mL in [16]; 1830 ng/mL in series [19] (plasma). The logD in series [17] and in series [18] was > 5 in each case. The negative logarithm of the IC50 (pIC50) on Renin [20] is 5.42; against Renin [21], 8.41; against Renin (Canis familiaris) [22], 7.85; in series [23], 6.77. The same compound showed a Rate (nM min-1 (nM of cytochrome P450)-1) in the series filed under Homo sapiens of 3.71.
Turning to `CCCC[C@H](N[C@@H](Cc1ccccc1)C(=O)N1CCC(OCOC)CC1)C(=O)N[C@@H](CC1CCCCC1)[C@@H](O)C[C@H](C(=O)NCc1ccccn1)C(C)C`, the AUC in series [1] is 3030 ng·h/mL; in [2], 6870 ng·h/mL; in series [3], 3130 ng·h/mL; in series [4], 14100 ng·h/mL. Moreover, the bioavailability in series [11] amounted to 46%; in series [24] it was 21%. Further, the Cmax in series [12] (plasma) amounted to 9120 ng/mL; in [13] (plasma), 4570 ng/mL; in series [15] (plasma), 10000 ng/mL; in [16], 6250 ng/mL. The logD in series [17] and in [18] was > 5 in each case. The negative-log IC50 (pIC50) is < 5.00 against Renin [25], 7.92 at Renin [21], 7.12 at Renin (Canis familiaris) [22] and 6.00 in [23]. The compound further gave a Rate (nM min-1 (nM of cytochrome P450)-1) in the series listed under Homo sapiens of 3.52.
As to `CCCC[C@H](N[C@@H](Cc1ccccc1)C(=O)N1CCC(OCOC)CC1)C(=O)N[C@@H](CC1CCCCC1)[C@@H](O)C[C@H](C(=O)NCCC[N+]1([O-])CCOCC1)C(C)C`, the AUC in series [1] was 668 ng·h/mL; in series [2], 140 ng·h/mL; in series [3] it was 212 ng·h/mL; in series [4] it was 1350 ng·h/mL; in [5], 1430 ng·h/mL; in [6] it was > 732 ng·h/mL. Besides, the values for the bioavailability in series [8], in series [11] and in series [24] were < 19%, 20% and 6%, respectively. Besides, the results for the Arterial pressure in the series with Canis familiaris [9] and with Canis familiaris [10] were 6881 % mmHg min and 3707 % mmHg min, respectively. Also, the highest concentration (Cmax) in series [12] (plasma) is 1180 ng/mL; in series [13] (plasma), 140 ng/mL; in series [14] (plasma) it was > 5530 ng/mL; in [15] (plasma) it was 1830 ng/mL; in series [16], 1130 ng/mL; in series [19] (plasma), 420 ng/mL. For the same compound, the logD in [17] and in [18] was 3.6 each time. Further, the pIC50 is 5.19 on Renin [25], 8.37 against Renin [21], 7.72 against Renin (Canis familiaris) [26] and 6.38 in [27].
As to `CCCC[C@H](N[C@@H](Cc1ccccc1)C(=O)N1CCC(OCOC)CC1)C(=O)N[C@@H](CC1CCCCC1)[C@@H](O)C[C@H](C(=O)NCCCN1CCOCC1)C(C)C`, the AUC was 902 ng·h/mL in [1]; 235 ng·h/mL in [2]; 66.7 ng·h/mL in [3]; 6800 ng·h/mL in series [4]; 4000 ng·h/mL in series [5]; 693 ng·h/mL in [6]. Moreover, the values for the bioavailability in series [8], in series [11] and in [24] were 57%, 75% and 36.3%, respectively. The Arterial pressure is listed as 10803 % mmHg min with Canis familiaris [9] and 8356 % mmHg min in the series with Canis familiaris [10]. Further, the Cmax in series [12] (in vivo) was 4620 ng/mL; in series [13] (in vivo) it was 190 ng/mL; in series [14] (in vivo), 4700 ng/mL; in series [15] (in vivo) it was 1550 ng/mL; in series [19] (in vivo), 1260 ng/mL. The logD in series [17] turned out to be 3.9. Besides, the Rate (nM min-1 (nM of cytochrome P450)-1) in the series listed under Homo sapiens was found to be 4.14.
Regarding `CCCC[C@H](N[C@@H](Cc1ccccc1)C(=O)N1CCC(OCOC)CC1)C(=O)N[C@@H](CC1CCCCC1)[C@@H](O)C[C@H](C(=O)NCC(C)(C)N1CCOCC1)C(C)C`, the AUC in series [1] is 2630 ng·h/mL; in series [2] it was 763 ng·h/mL; in series [3], 215 ng·h/mL; in series [4], 16600 ng·h/mL; in [5], 6970 ng·h/mL; in series [6], 1840 ng·h/mL. The values for the bioavailability in series [8], in [11] and in [24] were 37%, 63% and 35%, respectively. The Arterial pressure in the series with Canis familiaris [9] is recorded as 8525 % mmHg min; in the series with Canis familiaris [10] it was 7589 % mmHg min. Besides, the Cmax was found to be 11500 ng/mL in [12] (plasma); 600 ng/mL in series [13] (plasma); 7560 ng/mL in [14] (plasma); 2980 ng/mL in [15] (plasma); 340 ng/mL in series [16]; 1600 ng/mL in series [19] (plasma). Also, the logD in series [17] and in series [18] was > 5 in each case. Besides, the pIC50 at Renin [20] is 5.68; against Renin [21], 8.04; on Renin (Canis familiaris) [28], 7.85; in series [29] it was 6.92. Also, in the series listed under Homo sapiens, the Rate (nM min-1 (nM of cytochrome P450)-1) came to 4.32.

In general, AUC refers to the area under the concentration-time curve, a measure of exposure. Usually bioavailability stands for the share of a dose that reaches the circulation, judged against a reference dose that is usually intravenous. A word on the Cmax: it is the peak of the concentration-time curve. The term logD denotes lipophilicity at a set pH, counting ionised and neutral species. Low values mean lower lipophilicity, high ones higher lipophilicity. As a reminder, the pIC50 is the negative decadic logarithm of the IC50, by convention in mol/L.
